Assays:
Assay type in all cases: functional
Rattus norvegicus [1] = assay: Heart uptake in percent injected dose/gram (range) was determined in female fischer rat after 1251-labelled compound complexed with bovine serum albumin was injected intravenously after 60 minutes
Outline: (§1)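 Female Fischer 344 rats, 10–12 weeks old (170–200 g), fed and watered ad libitum. ¹²⁵I-labeled fatty acid in 0.5 mL absolute ethanol added dropwise to stirred 6% bovine serum albumin at 40 °C (final ethanol 10%), 0.22-μm filtered, given into a lateral tail vein under ether anesthesia. At set times: ether anesthesia, cervical fracture, organs excised, rinsed, blotted, weighed and gamma counted. Values are % injected dose/g, 3–4 rats per time point.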

Rattus norvegicus [2] = assay: Heart uptake in percent injected dose/gram (range) was determined in female fischer rat after 1251-labelled compound complexed with bovine serum albumin was injected intravenously after 5 minutes; outline: as §1
Rattus norvegicus [3] = assay: Kidneys uptake in percent injected dose/gram (range) was determined in female fischer rat after 1251-labelled compound complexed with bovine serum albumin was injected intravenously after 5 minutes; outline: as §1
Rattus norvegicus [4] = assay: Lungs uptake in percent injected dose/gram (range) was determined in female fischer rat after 1251-labelled compound complexed with bovine serum albumin was injected intravenously after 5 minutes; outline: as §1
Rattus norvegicus [5] = assay: Liver uptake in percent injected dose/gram (range) was determined in female fischer rat after 1251-labelled compound complexed with bovine serum albumin was injected intravenously after 5 minutes; outline: as §1
Rattus norvegicus [6] = assay: Thyroid uptake in percent injected dose/gram (range) was determined in female fischer rat after 1251-labelled compound complexed with bovine serum albumin was injected intravenously after 5 minutes; outline: as §1
Rattus norvegicus [7] = assay: Blood uptake in percent injected dose/gram (range) was determined in female fischer rat after 1251-labelled compound complexed with bovine serum albumin was injected intravenously after 5 minutes; outline: as §1
Rattus norvegicus [8] = assay: Thyroid uptake in percent injected dose/gram (range) was determined in female fischer rat after 1251-labelled compound complexed with bovine serum albumin was injected intravenously after 60 minutes; outline: as §1
Rattus norvegicus [9] = assay: Blood uptake in percent injected dose/gram (range) was determined in female fischer rat after 1251-labelled compound complexed with bovine serum albumin was injected intravenously after 60 minutes; outline: as §1
Rattus norvegicus [10] = assay: Liver uptake in percent injected dose/gram (range) was determined in female fischer rat after 1251-labelled compound complexed with bovine serum albumin was injected intravenously after 60 min; outline: as §1
Rattus norvegicus [11] = assay: Kidneys uptake in percent injected dose/gram (range) was determined in female fischer rat after 1251-labelled compound complexed with bovine serum albumin was injected intravenously after 60 minutes; outline: as §1
Rattus norvegicus [12] = assay: Lungs uptake in percent injected dose/gram (range) was determined in female fischer rat after 1251-labelled compound complexed with bovine serum albumin was injected intravenously after 60 minutes; outline: as §1
Rattus norvegicus [13] = assay: Lungs uptake in percent injected dose/gram (range) was determined in female fischer rat after 1251-labelled compound complexed with bovine serum albumin was injected intravenously after 30 minutes; outline: as §1
Rattus norvegicus [14] = assay: Liver uptake in percent injected dose/gram (range) was determined in female fischer rat after 1251-labelled compound complexed with bovine serum albumin was injected intravenously after 5 hours; outline: as §1
Rattus norvegicus [15] = assay: Thyroid uptake in percent injected dose/gram (range) was determined in female fischer rat after 1251-labelled compound complexed with bovine serum albumin was injected intravenously after 5 hours; outline: as §1
Rattus norvegicus [16] = assay: Heart uptake in percent injected dose/gram (range) was determined in female fischer rat after 1251-labelled compound complexed with bovine serum albumin was injected intravenously after 5 hours; outline: as §1
Rattus norvegicus [17] = assay: Kidneys uptake in percent injected dose/gram (range) was determined in female fischer rat after 1251-labelled compound complexed with bovine serum albumin was injected intravenously after 30 minutes; outline: as §1
Rattus norvegicus [18] = assay: Liver uptake in percent injected dose/gram (range) was determined in female fischer rat after 1251-labelled compound complexed with bovine serum albumin was injected intravenously after 30 minutes; outline: as §1
Rattus norvegicus [19] = assay: Lungs uptake in percent injected dose/gram (range) was determined in female fischer rat after 1251-labelled compound complexed with bovine serum albumin was injected intravenously after 5 hours; outline: as §1
Rattus norvegicus [20] = assay: Blood uptake in percent injected dose/gram (range) was determined in female fischer rat after 1251-labelled compound complexed with bovine serum albumin was injected intravenously after 30 minutes; outline: as §1
Rattus norvegicus [21] = assay: Thyroid uptake in percent injected dose/gram (range) was determined in female fischer rat after 1251-labelled compound complexed with bovine serum albumin was injected intravenously after 30 minutes; outline: as §1
Rattus norvegicus [22] = assay: Blood uptake in percent injected dose/gram (range) was determined in female fischer rat after 1251-labelled compound complexed with bovine serum albumin was injected intravenously after 5 hours; outline: as §1
Rattus norvegicus [23] = assay: Heart uptake in percent injected dose/gram (range) was determined in female fischer rat after 1251-labelled compound complexed with bovine serum albumin was injected intravenously after 30 minutes; outline: as §1
Rattus norvegicus [24] = assay: Kidneys uptake in percent injected dose/gram (range) was determined in female fischer rat after 1251-labelled compound complexed with bovine serum albumin was injected intravenously after 5 hours; outline: as §1
Rattus norvegicus [25] = assay: Heart uptake in percent injected dose/gram (range) was determined in female fischer rat after 1251-labelled compound complexed with bovine serum albumin was injected intravenously after 4 hours; outline: as §1
Rattus norvegicus [26] = assay: Lungs uptake in percent injected dose/gram (range) was determined in female fischer rat after 1251-labelled compound complexed with bovine serum albumin was injected intravenously after 4 hours; outline: as §1
Rattus norvegicus [27] = assay: Kidneys uptake in percent injected dose/gram (range) was determined in female fischer rat after 1251-labelled compound complexed with bovine serum albumin was injected intravenously after 4 hours; outline: as §1
Rattus norvegicus [28] = assay: Thyroid uptake in percent injected dose/gram (range) was determined in female fischer rat after 1251-labelled compound complexed with bovine serum albumin was injected intravenously after 60 min; outline: as §1
Rattus norvegicus [29] = assay: Liver uptake in percent injected dose/gram (range) was determined in female fischer rat after 1251-labelled compound complexed with bovine serum albumin was injected intravenously after 4 hours; outline: as §1
Rattus norvegicus [30] = assay: Blood uptake in percent injected dose/gram (range) was determined in female fischer rat after 1251-labelled compound complexed with bovine serum albumin was injected intravenously after 4 hours; outline: as §1
Rattus norvegicus [31] = assay: Thyroid uptake in percent injected dose/gram (range) was determined in female fischer rat after 1251-labelled compound complexed with bovine serum albumin was injected intravenously after 4 hours; outline: as §1

| SMILES | Activity (Rattus norvegicus [1]) [%] | Activity (Rattus norvegicus [2]) [%] | Activity (Rattus norvegicus [3]) [%] | Activity (Rattus norvegicus [4]) [%] | Activity (Rattus norvegicus [5]) [%] | Activity (Rattus norvegicus [6]) [%] | Activity (Rattus norvegicus [7]) [%] | Activity (Rattus norvegicus [8]) [%] | Activity (Rattus norvegicus [9]) [%] | Activity (Rattus norvegicus [10]) [%] | Activity (Rattus norvegicus [11]) [%] | Activity (Rattus norvegicus [12]) [%] | Activity (Rattus norvegicus [13]) [%] | Activity (Rattus norvegicus [17]) [%] | Activity (Rattus norvegicus [18]) [%] | Activity (Rattus norvegicus [20]) [%] | Activity (Rattus norvegicus [21]) [%] | Activity (Rattus norvegicus [23]) [%] | Activity (Rattus norvegicus [25]) [%] | Activity (Rattus norvegicus [26]) [%] | other results |
| --- | --- | --- | --- | --- | --- | --- | --- | --- | --- | --- | --- | --- | --- | --- | --- | --- | --- | --- | --- | --- | --- |
| O=C(O)CCCCCCCCCCCCCc1ccc(I)cc1 | 1.78 | 2.72 | 1.64 | 1.55 | 4.82 | 1.64 | 1.58 | 2.56 | 1.48 | 2.04 | 1.94 | 1.39 |  |  |  |  |  |  |  |  |  |
| CC(CCCCCCCCCCCCc1ccc(I)cc1)C(=O)O (racemic) | 1.52 | 1.71 | 1.68 | 1.13 | 7.61 | 7.56 | 1.8 | 11.5 | 1.64 | 2.94 | 1.85 | 1.13 | 1.03 | 1.95 | 3.85 | 1.83 | 5.3 | 1.58 |  |  | Activity (Rattus norvegicus [14]): 1.52%; Activity (Rattus norvegicus [15]): 13.95%; Activity (Rattus norvegicus [16]): 0.59%; Activity (Rattus norvegicus [19]): 0.77%; Activity (Rattus norvegicus [22]): 1.07%; Activity (Rattus norvegicus [24]): 1.36% |
| CC(CCCCCCCCCCCCc1ccc(I)cc1)CC(=O)O (racemic) [IODOFILTIC ACID] | 4.26 | 4.62 | 1.08 | 1.45 | 8.32 | 6.78 | 0.71 |  | 1.7 | 1.92 | 2.14 | 1.21 | 1.15 | 1.71 | 3.66 | 1.6 | 9.26 | 3.63 | 2.27 | 0.91 | Activity (Rattus norvegicus [27]): 1.49%; Activity (Rattus norvegicus [28]): 10.66%; Activity (Rattus norvegicus [29]): 0.95%; Activity (Rattus norvegicus [30]): 1.13%; Activity (Rattus norvegicus [31]): 9.69% |
| O=C(O)CCCCCCCCCCCCCCc1ccc(I)cc1 [IOCANLIDIC ACID] | 2.34 | 2.98 | 0.84 | 1.26 | 6.69 | 7.08 | 0.91 | 7.37 | 1.32 | 3.76 | 1.05 | 1.29 | 1.36 | 1.08 | 5.31 | 1.5 | 10.28 | 2.67 | 0.93 | 0.97 | Activity (Rattus norvegicus [27]): 0.88%; Activity (Rattus norvegicus [29]): 1.72%; Activity (Rattus norvegicus [30]): 0.7%; Activity (Rattus norvegicus [31]): 8.54% |

— ChEMBL document CHEMBL1122592, “Synthesis and evaluation of radioiodinated terminal p-iodophenyl-substituted alpha- and beta-methyl-branched fatty acids” (1984)
